{"data": "Published values pooled from the literature", "FGFR3": "Fibroblast growth factor receptor 3 (FGFR3, Homo sapiens, UniProt P22607)", "note": "Each line is one published result; the experiments were not run side by side."}
{"SMILES": "Cn1cc(-c2cc(F)cc(N3CCn4c(cc5c4CCCC5)C3=O)c2CO)cc(Nc2ccc(N3CCN(C4COC4)CC3)cn2)c1=O", "target": "FGFR3", "observed": "enzyme activity", "mode": "inhibitor", "tested at": "0.1 µM", "endpoint": "inhibition", "value": "19%"}
{"SMILES": "COc1cc(Nc2ncc(F)c(Nc3ccc4c(n3)NC(=O)C(C)(C)O4)n2)cc(OC)c1OC", "target": "FGFR3", "observed": "binding", "technique": "competition with immobilised ligand", "tested at": "10 µM", "endpoint": "inhibition", "value": "99%"}
{"SMILES": "Cc1nn(C)cc1-c1nc2c(N3CCN(Cc4ccc(Cl)cc4)CC3)c(Cl)cnc2[nH]1", "target": "Fibroblast growth factor receptor 3 (FGFR3, Homo sapiens, UniProt P22607, G697C)", "observed": "binding", "technique": "competition with immobilised ligand", "tested at": "1 µM", "endpoint": "remaining binding", "value": "69%"}
{"SMILES": "COc1ncccc1-c1cnn2ccc(N3CCN(C(=O)OC(C)C)CC3)nc12", "target": "FGFR3", "observed": "binding", "technique": "competition with immobilised ligand", "tested at": "1 µM", "endpoint": "remaining binding", "value": "86%"}
{"SMILES": "O=c1[nH]c2ccccc2n1C1CCN(Cc2ccc(-c3[nH]c4cc5ncnc5cc4nc3-c3ccccc3)cc2)CC1", "target": "FGFR3", "observed": "cell-free assay", "tested at": "0.5 µM", "endpoint": "remaining signal", "value": "101%"}
{"SMILES": "Nc1ncc(-c2nc(N3CCOCC3)nc(N3CCOCC3)n2)c(C(F)F)n1", "target": "FGFR3", "observed": "cell-free assay", "technique": "competition with immobilised ligand", "tested at": "10 µM", "endpoint": "remaining binding", "value": "88%"}
{"SMILES": "C#Cc1n[nH]c2c(-c3cn(C(C)c4ccccn4)c(=O)[nH]c3=O)cc(F)cc12 (stereo not drawn)", "target": "FGFR3", "observed": "enzyme activity", "mode": "inhibitor", "tested at": "1 µM", "endpoint": "inhibition", "value": "9.3%"}
{"SMILES": "Cn1cncc1[C@@](O)(COc1ccc(C#N)cc1-c1ccc(OC(F)(F)F)cc1)c1ccc(C#N)cc1", "target": "FGFR3", "observed": "cell-free assay", "technique": "competition with immobilised ligand", "tested at": "1 µM", "endpoint": "remaining binding", "value": "100%"}
{"SMILES": "CC(C)(C)c1cc(C=C(C#N)C#N)cc(Br)c1O", "target": "FGFR3", "observed": "enzyme activity", "mode": "inhibitor", "tested at": "0.5 µM", "endpoint": "remaining activity", "value": "92.8%"}
